Assays:
[1] = target: T1, ALAS/ALAS (single chain dimeric ALAS) (Mus musculus, UniProt P08680); assay: dissociation constant for ALA binding
T1 sequence (P08680 50-587): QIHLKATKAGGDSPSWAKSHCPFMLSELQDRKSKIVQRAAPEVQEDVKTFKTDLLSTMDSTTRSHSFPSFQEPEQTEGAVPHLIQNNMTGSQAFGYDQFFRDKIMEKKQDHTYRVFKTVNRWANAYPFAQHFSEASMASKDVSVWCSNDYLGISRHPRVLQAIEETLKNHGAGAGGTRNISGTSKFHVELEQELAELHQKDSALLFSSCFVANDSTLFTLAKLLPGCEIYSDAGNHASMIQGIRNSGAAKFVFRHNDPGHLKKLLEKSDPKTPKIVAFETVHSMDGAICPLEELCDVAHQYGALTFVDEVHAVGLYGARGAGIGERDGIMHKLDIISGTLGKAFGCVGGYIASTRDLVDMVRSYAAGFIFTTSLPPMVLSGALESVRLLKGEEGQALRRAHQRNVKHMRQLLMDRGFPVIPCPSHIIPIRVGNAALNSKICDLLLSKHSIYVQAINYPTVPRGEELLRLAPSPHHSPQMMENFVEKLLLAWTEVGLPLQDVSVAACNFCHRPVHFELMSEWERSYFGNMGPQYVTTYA

ALAS/AONS = assay: continuous coupled spectrophotometric assay; assay type: biochemical, Mus musculus; Escherichia coli; conditions: read-out: KmSCoA; ALAS site; co-substrate glycine; 30 °C
Summary of the method: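 ALAS/AONS chimera was expressed in E. coli DH5α and purified by 20–40% ammonium sulfate fractionation, Ultrogel ACA-44 gel filtration and Q-Sepharose (100–150 mM KCl gradient). Its concentration was taken on a 96 kD subunit basis. ALAS-site activity was read continuously by spectrophotometry at 30 °C, varying one substrate with the other held constant. Km came from Michaelis-Menten nonlinear regression.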

SEC = target: the molecule itself; assay: SEC

`NCC(=O)CCC(=O)O` [ALA, 5-aminolevulinate] was tested, and the Kd [1] was 1460 ± 10 nM.

`CC(C)(COP(=O)(O)OP(=O)(O)OC[C@H]1O[C@@H](n2cnc3c(N)ncnc32)[C@H](O)[C@@H]1OP(=O)(O)O)[C@@H](O)C(=O)NCCC(=O)NCCSC(=O)CCC(=O)O` [SCoA, succinyl-CoA] showed a Km (ALAS/AONS) of 1500 ± 200 nM.

B1: ALAS/AONS chimera (single-chain chimera of murine erythroid 5-aminolevulinate synthase and E. coli 8-amino-7-oxononanoate synthase) (enzyme, murine | E. coli)
chain: QIHLKATKAGGDSPSWAKSHCPFMLSELQDRKSKIVQRAAPEVQEDVKTFKTDLLSTMDSTTRSHSFPSFQEPEQTEGAVPHLIQNNMTGSQAFGYDQFFRDKIMEKKQDHTYRVFKTVNRWANAYPFAQHFSEASMASKDVSVWCSNDYLGISRHPRVLQAIEETLKNHGAGAGGTRNISGTSKFHVELEQELAELHQKDSALLFSSCFVANDSTLFTLAKLLPGCEIYSDAGNHASMIQGIRNSGAAKFVFRHNDPGHLKKLLEKSDPKTPKIVAFETVHSMDGAICPLEELCDVAHQYGALTFVDEVHAVGLYGARGAGIGERDGIMHKLDIISGTLGKAFGCVGGYIASTRDLVDMVRSYAAGFIFTTSLPPMVLSGALESVRLLKGEEGQALRRAHQRNVKHMRQLLMDRGFPVIPCPSHIIPIRVGNAALNSKICDLLLSKHSIYVQAINYPTVPRGEELLRLAPSPHHSPQMMENFVEKLLLAWTEVGLPLQDVSVAACNFCHRPVHFELMSEWERSYFGNMGPQYVTTYAELMSWQEKINAALDARRAADALRRRYPVAQGAGRWLVADDRQYLNFSSNDYLGLSHHPQIIRAWQQGAEQFGIGSGGSGHVSGYSVVHQALEEELAEWLGYSRALLFISGFAANQAVIAAMMAKEDRIAADRLSHASLLEAASLSPSQLRRFAHNDVTHLARLLASPCPGQQMVVTEGVFSMDGDSAPLAEIQQVTQQHNGWLMVDDAHGTGVIGEQGRGSCWLQKVKPELLVVTFGKGFGVSGAAVLCSSTVADYLLQFARHLIYSTSMPPAQAQALRASLAVIRSDEGDARREKLAALITRFRAGVQDLPFTLADSCSAIQPLIVGDNSRALQLAEKLRQQGCWVTAIRPPTVPAGTARLRLTLTAAHEMQDIDRLLEVLHGNG
In the case of B1, the “stoichiometry N” value (SEC) is reported as 2.
